T cruzi growth-1: T. cruzi intracellular proliferation inhibitors, primary screen, cell-based, beta-gal Tulahuen parasites, NIH3T3 host, luminescence | T. cruzi beta-gal in NIH3T3, GalScreen luminescence, 90 h | inhibition, % at 8.34 µM | hit rate 5.9% among 77,000 | AID 624255, 2012;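 active means mean inhibition above about 93%, with at least 55% of replicates each passing it, limit read from the data, passing the limit was not always enough; inconclusive means only one of those two conditions holds; inactive means neither condition holds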
KDM4C inh: inhibitors of GASC-1 (KDM4C) histone demethylase, primary screen, biochemical, single concentration HTS | GST-KDM4C 2-372, H3K9me3 peptide, LANCE TR-FRET | inhibition, % at 12.5 µM | Lysine-specific demethylase 4C (Homo sapiens), Q9H3R0 | hit rate 0.15% among 96,000 | AID 720574, 2013;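 active means mean replicate inhibition above about 25%, with at least 55% of replicates also reaching it, limit read from the data, passing the limit was not always enough; inconclusive means only one of those two conditions met; inactive means neither condition met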
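Test system – GST-tagged GASC-1 (JMJD2C) catalytic fragment, aa 2-372 · Medium – HEPES buffer, pH 7.5, plus ascorbate · Reagent – H3K9me3 peptide with Fe(II)/2OG · Compound – one test concentration per compound · Timing – 30 min reaction, 60 min detection, RT · Technique – TR-FRET with Eu antibody and ULight streptavidin, EDTA stop · Read-out basis – inhibition from TR-FRET ratio decrease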
IDH1 R132H inh: inhibitors of IDH1 R132H reductase, primary screen, biochemical, plate reader, single point | diaphorase/resazurin fluorescence, 60 min | inhibition, % at 10 µM | hit rate 0.18% among 70,000 | AID 624101, 2012; in the data active means inhibition above about 34%; inconclusive means no clear call, values can overlap the other calls; inactive means below about 11%;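 further: 0% = DMSO and 100% = no enzyme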
Target sequence (O75874 whole entry R132H): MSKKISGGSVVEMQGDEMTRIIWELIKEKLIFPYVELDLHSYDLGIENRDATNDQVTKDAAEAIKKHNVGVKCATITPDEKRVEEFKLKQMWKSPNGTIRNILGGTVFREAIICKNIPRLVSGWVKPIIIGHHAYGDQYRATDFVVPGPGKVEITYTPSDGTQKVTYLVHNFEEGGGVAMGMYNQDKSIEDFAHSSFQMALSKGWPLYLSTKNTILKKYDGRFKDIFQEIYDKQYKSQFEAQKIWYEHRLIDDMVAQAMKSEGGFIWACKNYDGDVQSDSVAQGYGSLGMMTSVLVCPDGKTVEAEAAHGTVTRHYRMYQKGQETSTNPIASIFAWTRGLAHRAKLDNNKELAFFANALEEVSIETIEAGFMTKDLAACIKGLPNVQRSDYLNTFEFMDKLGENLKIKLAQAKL
Pf Dd2 inh: P. falciparum Dd2 growth inhibitors, primary screen, SYBR Green fluorescence, single dose replicates. 72 h; hits give low values. AID 1159554, 2015. activity change, % at 10 µM. hit rate 2.3% among 94,000; in the data active means activity change below about -80%; inconclusive means no clear call, values can overlap the other calls
T cruzi growth-2: T. cruzi intracellular proliferation inhibitors, confirmation, cell-based, NIH3T3 host, beta-gal parasite, luminescence, cherry-pick | shares compounds with T cruzi growth-1 | T. cruzi beta-gal in NIH3T3, GalScreen luminescence, 90 h | inhibition, % at 8.35 µM | AID 651739, 2012 | hit rate 72% among 5,600;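 active means mean replicate inhibition above about 95% and at least 55% of replicates individually reaching it, limit read from the data; inconclusive means only one of the two criteria is met; inactive means neither criterion is met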
T cruzi growth-3: inhibitors of intracellular T. cruzi replication, confirmation, NIH3T3 host cells, beta-gal parasites, cherry-pick, set 2; shares compounds with T cruzi growth-1; T. cruzi beta-gal in NIH3T3, GalScreen luminescence, 90 h; inhibition, % at 2.09 µM; hit rate 21% among 5,600;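 active means mean inhibition above about 95%, with at least 55% of replicates also reaching it, limit read from the data; inconclusive means meets just one of the two conditions; inactive means meets neither condition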;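 further: plate controls were neutral control median for no effect and positive control median for full effect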
NIH3T3 tox: cytotoxicity in mouse NIH/3T3 fibroblasts, confirmation, cytotoxicity control for T. cruzi proliferation inhibitor project, cell-based, cherry-pick, single point. shares compounds with T cruzi growth-1. NIH/3T3 viability, CellTiter-Glo ATP luminescence, 90 h. cytotoxicity (signal decrease), % at 8.35 µM. hit rate 14% among 5,600. AID 651742, 2012;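 active means mean signal decrease across replicates above about 35% based on untreated-well scatter, with enough replicates individually passing, limit read from the data; inconclusive means no rule stated though some were filed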;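 further: 0% = median of neutral control wells and 100% = median of positive control wells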
3T3 cytotox 2: NIH/3T3 fibroblast cytotoxicity, confirmation, cytotoxicity control, cell-based, cherry-pick, single point, set 2. shares compounds with T cruzi growth-1. NIH/3T3 viability, CellTiter-Glo ATP luminescence, 90 h. inhibition, % at 24.9 µM. hit rate 56% among 5,600. AID 651744, 2012;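 active means mean loss of cell viability signal at or above a set limit, and enough replicates individually reaching it; inconclusive means meets only the mean limit or only the replicate share; inactive means meets neither condition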;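 further: 0% = median of neutral control wells and 100% = median of positive control wells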
Starred values were filed as active, the others as inactive; ? = inconclusive; nt = not tested or not shown. Sampled rows, rich in hits. Any-hit rate of the full collection: about 5.8%.

SMILES	T cruzi growth-1	KDM4C inh	IDH1 R132H inh	Pf Dd2 inh	T cruzi growth-2	T cruzi growth-3	NIH3T3 tox	3T3 cytotox 2
O=C(c1ccncc1)N1CC[C@H]2[C@H](CO)Nc3ccc(-c4ccc(F)cc4)cc3[C@H]21	99*	-2	nt	26	94	34	-12	3
C[C@H](CO)N1C[C@H](C)[C@@H](CN(C)C(=O)Nc2ccc(F)cc2)OCCCC[C@H](C)Oc2ccc(NC(=O)Nc3ccccc3)cc2C1=O	114*	-1	-3	16	110*	31	-1	-15
COc1ccc(N(C(C)C(=O)Nc2ccc(Cl)cc2C)S(C)(=O)=O)cc1 (stereo not given)	nt	nt	1	nt	nt	nt	nt	nt
C[C@@H]1CCCCO[C@@H](CN(C)C(=O)Nc2cccc3ccccc23)[C@@H](C)CN([C@@H](C)CO)C(=O)c2cc(NS(=O)(=O)c3ccc(Cl)cc3)ccc2O1	99*	0	nt	-77	103*	93	-3	4
Cc1ccc(-c2nc(S(=O)(=O)c3ccc(F)cc3)c(SCC(N)=O)o2)cc1	nt	nt	-1	nt	nt	nt	nt	nt
Cn1c(SCC(=O)c2cc(C(C)(C)C)c(O)c(C(C)(C)C)c2)nnc1-c1ccncc1	nt	nt	-1	nt	nt	nt	nt	nt
C[C@@H]1CCCCO[C@H](CN(C)C(=O)Nc2ccc3c(c2)OCO3)[C@@H](C)CN([C@H](C)CO)C(=O)c2cc(NC(=O)Cc3ccccc3)ccc2O1	38	1	nt	-32	nt	nt	nt	nt
CN(CCCC(=O)O)c1nc(-c2ccc(F)cc2)cs1	nt	nt	3	nt	nt	nt	nt	nt
COc1cccc(-c2ccc3c(c2)O[C@H](CN(C)Cc2cncnc2)[C@H](C)CN([C@@H](C)CO)S3(=O)=O)c1	97*	-5	-6	1	?	58	31	64*
CC(C)C#Cc1ccc2c(c1)O[C@@H](CN(C)CC1CCOCC1)[C@H](C)CN([C@@H](C)CO)S2(=O)=O	86	1	0	-52	nt	nt	nt	nt
C[C@H]1CN([C@@H](C)CO)S(=O)(=O)c2ccc(C3=CCCC3)cc2O[C@@H]1CN(C)C(=O)Nc1ccc2c(c1)OCO2	109*	6	0	-53	96*	53	9	28*
COc1ccc(S(=O)(=O)N(C)C[C@@H]2Oc3cc(C#CC4CC4)ccc3S(=O)(=O)N([C@H](C)CO)C[C@H]2C)cc1	106*	0	nt	-71	103*	67	37*	47*
C[C@H]1CCCCO[C@@H](CN(C)S(=O)(=O)c2cccs2)[C@@H](C)CN([C@@H](C)CO)C(=O)c2cc(NC(=O)Nc3ccc(C(F)(F)F)cc3)ccc2O1	?	0	1	-89*	96*	110*	-13	7
O=C(Nc1nccs1)[C@@H]1[C@@H](CO)[C@@H]2Cn3c(cccc3=O)[C@@H]2N1C(=O)C1CCC1	101*	1	nt	13	1	-13	3	1
C[C@@H]1CN([C@@H](C)CO)C(=O)c2cc(NC(=O)CCCN(C)C)ccc2O[C@@H](C)CCCCO[C@@H]1CN(C)Cc1ccc(C(F)(F)F)cc1	-70	0	nt	-80	nt	nt	nt	nt
O=C(Nc1ccc(F)cc1)N1CCCCN2[C@H](C1)[C@H](c1ccc(-c3cccc(F)c3)cc1)[C@@H]2CO	116*	-1	nt	-2	109*	77	10	79*
